An excerpt weighted towards active compounds, which were near 2.3% of everything screened.
TRPC4 PAM = allosterically enhances the mouse TRPC4 cation channel; Q9QUQ5; HEK293 TRPC4beta/mu-opioid, DAMGO EC20, Fluo-4 Ca2+ flux; stronger effect = higher value; B-score at 10 µM; hit rate 0.42% among 310,000; AID 2227;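 active = B-score of calcium response area above 5 SD of library B-scores, with initial fluorescence ratio within 5 SD of library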
TRPC6 act = activates the mouse TRPC6 cation channel. Q61143. HEK293-TRPC6 membrane potential dye fluorescence; stronger effect = higher value. B-score at 10 µM. hit rate 0.13% among 310,000. AID 2550;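 active = B-score of the integrated fluorescence ratio above library mean plus 3 SD, and starting fluorescence ratio within library mean plus 5 SD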;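 note: higher score means more depolarization so channel activation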
TRPC6 inhibitor = inhibitors of mouse TRPC6 channel. Q61143. HEK293-TRPC6, membrane potential dye, ACh-evoked depolarization; stronger effect = lower value. B-score at 10 µM. hit rate 1.1% among 310,000;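 active = B-score under library mean minus 3 SD, initial fluorescence not abnormally high, positive integrated signal ratio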;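 note: B-score derived from integrated fluorescence ratio over the kinetic read; more negative B-score means stronger inhibition of depolarization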
TRPC4 block = blocks the mouse TRPC4 cation channel | HEK293 TRPC4beta/mu-opioid, DAMGO-evoked Fluo4 calcium flux; stronger effect = lower value | B-score at 10 µM | hit rate 0.39% among 300,000;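 active = B-score over 3 SD under the library average, no early fluorescence shift, positive overall ratio signal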
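Material: HEK293 cells with stable TRPC4beta plus mu-opioid receptor expression; probe or stimulus: DAMGO in two steps, submaximal then maximal; technique: Fluo4 calcium fluorescence by kinetic imaging, 5 s 1 Hz baseline; measure: integrated fluorescence ratio relative to baseline, converted to per-well B score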
Yeast superoxide = caloric restriction mimetics inhibiting age-related superoxide in yeast. S. cerevisiae aged cells, superoxide DHE fluorescence; stronger effect = lower value. superoxide response (% of plate mean), % at 10 µM. hit rate 0.18% among 330,000;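 active = superoxide response under a set limit, about three screen SD below normal, cut at about 65% in these data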;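 note: yeast aged for seven days with compound at 30 °C before DHE staining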
TRPC4 agonist = activators of mouse TRPC4 channel | AID 2237 | B-score at 10 µM | HEK293 TRPC4beta/mu-opioid, Fluo4 calcium fluorescence; stronger effect = higher value | hit rate 0.49% among 310,000 | Q9QUQ5;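 active = B-score above 5 SD of library B-scores, and initial fluorescence ratio not above library mean plus 5 SD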;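 note: positive B-score marks a calcium rise read as TRPC4 activation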
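Assay system: HEK293 stable line with TRPC4beta plus mu-opioid receptor. Times: dye 45 min RT, read 110 s. Measured by: kinetic Fluo4 calcium fluorescence. Measure: B score of integrated ratio. Controls: assay buffer as low control, maximal DAMGO as high control.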
Numbers stand for hits; i = inactive; nt = no result given; ! = not active in a repeat.

SMILES | TRPC4 PAM | TRPC6 act | TRPC6 inhibitor | TRPC4 block | Yeast superoxide | TRPC4 agonist
CCOC(=O)C1(c2ccccc2)CCN(CCC(=O)Nc2ccc(C(=O)OC)cc2)CC1 | nt | nt | nt | nt | i | nt
CC1(C)CSC(=NCc2ccccc2)N1 | i | i | i | i | i | 68
Cc1nc2ccccc2n1C1CCN(Cc2nnnn2CCc2ccccc2)CC1 | i | i | i | i | i | i
Oc1ccc2c3c1O[C@H]1c4[nH]c5ccccc5c4C[C@@]4(O)[C@@H](C2)N(CC2CC2)CC[C@]314 | nt | nt | nt | nt | i | nt
Cc1nnc2ccc(-c3cccc(C(F)(F)F)c3)nn12 | i | i | i | i | i | i
CCN(CC)c1nc2c(C)cccn2c(=O)c1C=C1C(=O)NC(=O)NC1=O | 14 | i | i | i | i | i
O=C(c1cc([N+](=O)[O-])ccc1N1CCNCC1)N1CCOCC1 | i | i | i | i | i | i
O=C(O)c1cc(Oc2ccc(C(F)(F)F)cc2Cl)ccc1[N+](=O)[O-] | i | i | i | i | i | i
CC(C)C[C@H]1C(=O)N2CCC[C@H]2[C@]2(O)O[C@](NC(=O)[C@@H]3C=C4c5cccc6[nH]cc(c56)C[C@H]4N(C)C3)(C(C)C)C(=O)N12 | nt | nt | nt | nt | i | nt
CN1CCN(Cc2cc(=O)n3ccsc3n2)CC1 | 27 | i | i | i | i | i
CCOc1cc2c(cc1OCC)-n1cccc1C(c1c(O)cccc1OC)NC2 (configuration not stated) | i | i | i | i | i | i
COc1ccc(/C=N\N=C(N)N)cc1 | i | i | i | i | i | i
COc1ccc(OC)c(N2Cc3ccccc3C2=N)c1 | i | i | i | -7 | i | i
Cn1cc[n+](C)c1P(=S)(c1ccccc1)c1ccccc1 | i | i | i | i | i | 66
CCN1C(=O)NC(=O)/C(=C\c2cn(CC(=O)N3CCCCC3C)c3ccccc23)C1=O (configuration not stated) | i | i | i | i | i | i
O=C(CN1CCCC1)Nc1ccc(Cl)cc1C(=O)c1ccccc1 | i | i | i | -6 | i | i
COc1ccc(OC)c(CN2CCCC(C(=O)c3sccc3C)C2)c1 (configuration not stated) | i | i | i | -6 | i | i
CCn1c(O)c(C=Nc2cc(Cl)ccc2Cl)c(=O)n(CC)c1=O | i | i | i | i | i | i
CC(Cc1ccccc1)NCC(=O)Nc1cc(N(C)C)nc2ccccc12 (configuration not stated) | i | i | i | -6 | i | i
COc1ccc(C(=O)C2CN(C)CC2c2ccc(Cl)cc2)cc1 (configuration not stated) | i | i | i | i | i | i
c1ccc2[nH]c(CCNC3CCCCC3)nc2c1 | i | i | i | i | i | 65
CN1CCCC(C(=O)c2ccc(Cl)cc2)C1 (configuration not stated) | i | i | i | -9 | i | 126
O=[N+]([O-])c1ccc(N2CCNCC2)c(Cl)c1 | 20 | i | i | i | i | 48
COc1cccc(C(=O)C2CCCN(C3CCOCC3)C2)c1 (configuration not stated) | i | i | i | i | i | i
CCC1=Nc2cc(C(=O)N3CCC4(CC3)OCCO4)ccc2Sc2ccc(C)cc21 | i | i | i | -6 | i | i
SMILES | TRPC4 PAM | TRPC6 act | TRPC6 inhibitor | TRPC4 block | Yeast superoxide | TRPC4 agonist
CCOC(=O)c1c(C)[nH]c(C)c1C(=O)C(Cc1ccccc1)N(C)C (configuration not stated) | i | i | i | i | i | i
C#CCN1C(=O)C2(C(C#N)=C(N)OC(C)=C2C(=O)OCc2ccccc2)c2ccccc21 (configuration not stated) | 29 | i | i | i | i | i
Cc1ccsc1C(=O)C1CCCN(Cc2cn(C)nc2C)C1 (configuration not stated) | i | i | i | i | i | i
CN1CC(C(=O)c2ccc([N+](=O)[O-])cc2)C(c2ccc(Cl)cc2)C1 (configuration not stated) | 13 | i | i | i | i | i
CC(Cc1ccccc1)NCc1ccccc1O (configuration not stated) | i | i | i | i | i | i
Cc1ccc(NC(=S)NCCc2cnc[nH]2)cc1C | i | i | i | i | i | 225
CCOC(=O)C1(c2ccccc2)CCN(CC(=O)Nc2ccc(C)cc2)CC1 | i | i | i | -8 | i | i
Oc1ccc2c3c1O[C@H]1c4oc5ccccc5c4C[C@@]4(O)[C@@H](C2)N(CC2CC2)CC[C@]314 | i | i | i | -6 | i | i
Cc1ccc(OP(=O)(Nc2cccc(C)c2)Oc2ccc(C)cc2)cc1 | i | i | i | i | i | i
COc1ccc(S(=O)(=O)NC(CC(=O)N2CCC3(CC2)OCCO3)c2ccco2)cc1 (configuration not stated) | i | i | i | i | i | i
CCOC(=O)C1(c2ccccc2)CCN(CCC(C#N)(c2ccccc2)c2ccccc2)CC1 | i | i | i | i | i | 94
Cc1c(C=C2C(=O)NC(=O)NC2=O)c(=O)n(-c2ccccc2)n1C | i | i | i | i | i | i
CC[C@@H](CO)NC(=O)[C@@H]1C=C2c3cccc4c3c(cn4C)C[C@H]2N(C)C1 | i | i | i | i | i | 154!
NC(N)=N/N=C/c1ccc(N(c2ccccc2)c2ccccc2)cc1 | i | i | i | i | i | 86
CC(Cc1ccccc1)NC(=O)Cc1ccc([N+](=O)[O-])cc1 (configuration not stated) | i | i | i | i | i | i
Cc1ccsc1C(=O)C1CCCN(CCO)C1 (configuration not stated) | i | i | i | i | i | i
COc1cccc(O)c1CN1CCCC(C(=O)c2sccc2C)C1 (configuration not stated) | i | i | i | -9 | i | i
CNCCc1nc(N)n[nH]1 | i | i | i | i | i | 101
CC(=O)N1CCC(N2CCCC(C(=O)c3cccc(Cl)c3)C2)CC1 (configuration not stated) | i | i | -5.7 | i | i | i
S=C(NCCc1ccccc1)NCCc1cnc[nH]1 | i | i | i | i | i | i
CCC(=NCc1cccnc1)c1c(O)n(-c2ccccc2C)c(=O)[nH]c1=O | i | i | i | i | i | i
CCC(CO)NC(=O)C1C=C2c3cccc4[nH]cc(c34)CC2N(C)C1 (configuration not stated) | i | i | i | i | i | 73
Cc1cccc(-n2c(O)c(C=NCCCN3CCOCC3)c(=O)[nH]c2=O)c1C | i | i | i | i | i | i
Cc1cccc(OP(=O)(Nc2cccnc2)Oc2cccc(C)c2)c1 | 11 | i | i | i | i | i
CCN1CCN(c2ccc([N+](=O)[O-])cc2C=C2C(=O)NC(=O)NC2=O)CC1 | 15 | i | i | i | i | i
